Structures are written as SMILES.

The nature of this data set: Toxicity liver stage against HepG2, at 10uM. The data set is classed as cell-based. The arrangement: test concentration 10 uM, cell line HepG2-A16-CD81EGFP. As to conditions: human, HepG2-A16-CD81EGFP cells; read-out: INHIBITION
The essentials: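 Uninfected HepG2-A16-CD81EGFP cells, 3 × 10^3 per well, 1536-well, plated on prespotted compound at 10 μM final, parasite-free screening media added to match infected plates; puromycin 10 μM positive, DMSO 0.5% negative; run in parallel with 48 h PbLuc assay at 37 °C, 5% CO2; viability by CellTiter-Glo luminescence, normalized to controls.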
For the compound `O=C(Nc1nccs1)c1csc(NC2CCCC2)n1`, the cytotoxicity at 10 µM was 42%.
Regarding `CC1=Nc2c(c(=O)[nH]n2C(C)C)C(c2ccc3ncccc3c2)S1` (stereo unspecified), the cytotoxicity at 10 µM amounted to 4.66%.
In the case of `O=C(C1=COCCO1)N1CC(Oc2nc3c(C(F)(F)F)cccc3s2)C1`, the cytotoxicity at 10 µM is 36%.
As to `CCOc1ccc(S(=O)(=O)Nc2cnc(OC)nc2OC)cc1`, the cytotoxicity at 10 µM amounted to 44.7%.
With `CNC(=O)CS(=O)(=O)C1CCN(S(=O)(=O)c2cccc(Cl)c2C)CC1` the figure was 4.73%; with `CC(C)N1CCN(C)CC1c1nnc2ccc(C(=O)N3CCCC3)cn12` (stereo unspecified), -145%.
As to `CN(C)C(=O)N1CCN(C(=O)c2cccc(Cl)c2)CC2(CNC(=O)C2)C1` (stereo unspecified), the cytotoxicity at 10 µM is 7.61%.
Consider `O=C(Nc1cccc(Cl)c1)c1nn(C2CCS(=O)(=O)C2)c2c1CCCC2` (stereo unspecified), for which the cytotoxicity at 10 µM is -12.9%.
On to `CCOC(=O)Cn1cnc2nc3n(c2c1=O)CCC3`, for which the cytotoxicity at 10 µM is -2.06%.
The same measure for `Cc1cccc(NC(C)C(=O)Nc2nccs2)c1` (stereo unspecified): -0.524%; for `Oc1cc(C2CCCN(Cc3cccs3)C2)nc(-c2ccccn2)n1` (stereo unspecified): 29.5%.
The same measure for `Cc1nn(C)cc1C1=NS(=O)(=O)N(C)C(C(=O)Nc2ccc(Br)cc2)=C1`: 3.46%; for `CC(C)(C)n1nnnc1CN(Cc1ccccc1)Cc1ccc(Cl)cc1`: 28.8%.
With `NS(=O)(=O)c1ccc(NCc2ccccc2F)cc1C(F)(F)F` the figure was -10.2%; with `CCc1ccc(S(=O)(=O)N2CCCC(c3ncc[nH]3)C2)s1` (stereo unspecified), 12.8%; with `FC(F)Oc1ccc(CNCc2cc(Br)c3c(c2)OCO3)cc1`, 35.1%.
As to `CN1CCCN(c2ccc(F)cc2CNC(=O)c2ccsc2)CC1`, the cytotoxicity at 10 µM is -12.3%.
With `COc1ccc(C2CCCN2c2ccnc(C)c2Cl)c(OC)c1` (stereo unspecified) the figure was 28.4%.
With `Cn1nccc1C1CCN(Cc2cnn(-c3ccccc3)n2)CC1`, the cytotoxicity at 10 µM is 27.2%.
Regarding `CN1CCN(c2ccc(NCc3ccc(OC(F)(F)F)cc3)cn2)CC1`, the cytotoxicity at 10 µM is 14.9%.
As to `O=C(CN1CCCC(c2ncc[nH]2)C1)NCC(F)(F)F` (stereo unspecified), the cytotoxicity at 10 µM amounted to 9.37%.
For `CC1CCN(CCNC(=O)c2sccc2C2CC2)CC1`, the cytotoxicity at 10 µM was -144%.
The same measure for `COCCN(Cc1ccccc1)C(=O)c1cnn(C)c1C`: -144%; for `CCCn1c(=O)n(CCC(=O)N(C)Cc2ccc(C)o2)c2ccccc21`: -3.26%.
For `CCc1nc(CN(C)C(=O)c2ccc(OCCCOC)nc2)cs1`, the cytotoxicity at 10 µM is -19.5%.
As to `CCCOc1ccccc1C(N)CC(C)C` (stereo unspecified), the cytotoxicity at 10 µM was -0.595%.
With `Cc1cc(C2CCCN(Cc3nc(Cc4ccccc4)no3)C2)n[nH]1` (stereo unspecified) the figure was 3.82%.
For `Cc1cc(CN(C)Cc2csc(-c3ccc(C(C)C)cc3)n2)no1`, the cytotoxicity at 10 µM was determined as 41.1%.
Consider `CC(CNC(=O)c1ccc(C#N)cc1)N1CCc2ccccc21` (stereo unspecified), for which the cytotoxicity at 10 µM worked out at 2.84%.
In the case of `O=C(O)c1cc(S(=O)(=O)Nc2cccc3c2OCCO3)c(Cl)cc1F`, the cytotoxicity at 10 µM was -7.08%.
With `CC(CCc1ccccc1F)C(=O)NS(=O)(=O)N(C)C(C)C` (stereo unspecified) the figure was 10.6%.
For the compound `COCCCC(=O)Nc1cc(Cl)c(Cl)cn1`, the cytotoxicity at 10 µM was found to be 87%.
With `CN(CCc1ccccn1)Cc1nccn1Cc1ccccc1` the figure was 10.1%.
On to `CN(Cc1ccccc1OC(F)(F)F)C(=O)C1CC1`, for which the cytotoxicity at 10 µM was 10.8%.
Consider `COc1ccc(CNC(=O)C2=NN(c3ccc(C)cc3)C(=O)CN2)cc1`, for which the cytotoxicity at 10 µM was 17.5%.
For the compound `CC(=O)c1cccc(OCCCC(=O)N(C)Cc2cnn(C)c2)c1`, the cytotoxicity at 10 µM was -3.05%.
As to `CC(C)c1cc(C(=O)N2CCN(Cc3ccc(C#N)cc3)CC2)n[nH]1`, the cytotoxicity at 10 µM stood at 26.3%.
In the case of `COCCN(Cc1ccc(F)cc1Cl)C(=O)c1cnn(C)c1C`, the cytotoxicity at 10 µM amounted to 12.8%.
With `Cc1cnn(CC2CCCN2Cc2coc(-c3cccc(F)c3)n2)c1` (stereo unspecified), the cytotoxicity at 10 µM came out at 1.2%.
In the case of `CC(C)c1noc(CN(Cc2ccc(F)cc2)C2CC2)n1`, the cytotoxicity at 10 µM is 6.83%.
For `CC(=O)Nc1cccc(OCCNC(=O)N(C)Cc2ccccc2)c1`, the cytotoxicity at 10 µM was -13.2%.
As for `O=C(CN1CCCC1Cn1cncn1)Nc1ccc(Cl)cn1` (stereo unspecified), the cytotoxicity at 10 µM is -5.89%.
For `Cc1n[nH]c(C)c1C1COCCN1C(=O)Cc1ccccc1F` (stereo unspecified), the cytotoxicity at 10 µM is -2.46%.
For `COC(C)(C)CNC(=O)N1CCCC1c1c(C)n[nH]c1C` (stereo unspecified), the cytotoxicity at 10 µM was 1.76%.
As for `NC(CC1CCCC1)c1ccc(Oc2ccccc2)cc1` (stereo unspecified), the cytotoxicity at 10 µM amounted to 3.72%.
The same measure for `Cc1cnn(CC(=O)NCC2(O)CCCc3ccccc32)c1` (stereo unspecified): -38%; for `Clc1cnccc1NCc1cccc(COC2CCOCC2)c1`: 53.9%.
For the compound `O=S(=O)(c1cccnc1)N1CCN(CC(O)c2ccccc2)CC1` (stereo unspecified), the cytotoxicity at 10 µM was determined as 0.871%.
Turning to `CS(=O)(=O)Cc1noc(CN2CCc3c(Cl)cccc3C2)n1`, the cytotoxicity at 10 µM is -4.07%.
For `CCCC(=O)N1CCCN(C(=O)c2oc(C)nc2C)CC1`, the cytotoxicity at 10 µM was -3.92%.
With `Fc1ccc(C(NCc2nnc(-c3ccco3)o2)C2CCC2)cc1` (stereo unspecified), the cytotoxicity at 10 µM is -36.3%.
Consider `CN(Cc1ccc(Cl)s1)C(=O)CN(C)C1CCc2ccccc21` (stereo unspecified), for which the cytotoxicity at 10 µM was 18.1%.
For the compound `O=C(CN1CCc2sccc2C1)Nc1ccnc2ccnn12`, the cytotoxicity at 10 µM was found to be 46.8%.
For `CCc1nnsc1C(=O)NC1CCN(CCOc2ccc(Br)cc2)CC1`, the cytotoxicity at 10 µM is -9.56%.
The same measure for `COc1ccc(NC(C)=O)c(N2CCN(C(C)=O)CC2)n1`: -8.83%.
`CC(=O)c1c(F)cccc1N1CCC(Cc2cccnc2)CC1`: the cytotoxicity at 10 µM was found to be 43.6%.
For the compound `Cc1ncnc2c1CCN(C(=O)N(C)C)CC2`, the cytotoxicity at 10 µM is -79.1%.
As to `CC(C)n1c2ccccc2c2c1cc(C(=O)N(C)C)n2C`, the cytotoxicity at 10 µM was -85.4%.
With `CN1CCN(Cc2cn3c(n2)CN(Cc2ccncc2)CC3)CC1` the figure was -94.8%; with `O=C(CCO)N1CC[C@@H]2CN(C(=O)c3ccco3)CCO[C@@H]2C1`, -72.6%.
With `COCCC(=O)N1CCC2(CN(Cc3cccc(Cl)c3)C2)C1`, the cytotoxicity at 10 µM is -79.6%.
With `c1cc(-c2cn3nccc3nc2C2CCCCC2)nc(N2CCCC2)n1` the figure was 10.7%.
With `c1ccc(C2CCN(c3ncnc4c3CCNC4)CC2)cc1` the figure was 5.03%.
`COc1ccc2cc(C3CN(C(=O)CCNC(C)=O)CCO3)ccc2c1` (stereo unspecified): the cytotoxicity at 10 µM turned out to be 9.85%.
Consider `CCCC1(CO)CCCN(Cc2nccs2)C1` (stereo unspecified), for which the cytotoxicity at 10 µM stood at 1.41%.
Regarding `CCOc1ccc(CN(CCOC)c2nc(C)nc3oc(C)nc23)cc1`, the cytotoxicity at 10 µM is -30.2%.
As for `Cc1cc(Cl)ccc1C(=O)C1CCCN(Cc2cnc(N(C)C)s2)C1` (stereo unspecified), the cytotoxicity at 10 µM was -13.1%.
With `Cc1ccc(C2(O)CCN(C(=O)CCn3ccc(=O)[nH]c3=O)CC2)nc1` the figure was 1.99%; with `Cc1nc(CCN)cc(N2CCC(O)(c3ccc(Cl)cc3)CC2)n1`, -2.24%; with `CCOC(=O)C1(Cc2ccc(Cl)cc2)CCN(Cc2ncc[nH]2)CC1`, -2.36%.
Regarding `c1ccc2sc(N3CCN(c4ncnc5c4CCC5)CC3)nc2c1`, the cytotoxicity at 10 µM is 56.7%.
For the compound `FC(F)(F)c1cccc(OC2CCN(Cc3ncc[nH]3)CC2)c1`, the cytotoxicity at 10 µM was -2.45%.
Regarding `CCn1cc(-c2cc(-c3ccn(C)c3)nc(N)c2C#N)cc1C#N`, the cytotoxicity at 10 µM amounted to 2.11%.
As to `Nc1cc(N2CCCC(COc3ccc(F)cc3)C2)nc(N)n1` (stereo unspecified), the cytotoxicity at 10 µM was -7.58%.
Turning to `COc1ccccc1OCc1cc(C(=O)NC[C@@H]2CCCN2)n[nH]1`, the cytotoxicity at 10 µM was -3.81%.
With `CC(=O)N1CCc2nc(N(C)C)nc(NCCc3ccccc3)c2CC1` the figure was -2.38%.
For the compound `O=C1NCCCC12CCN(c1nc3c(c(C(F)(F)F)n1)CCCC3)C2` (stereo unspecified), the cytotoxicity at 10 µM is -7.11%.
`O=C1N(Cc2ccc(F)c(F)c2)CCCC12CCN(C1CCSCC1)C2` (stereo unspecified): the cytotoxicity at 10 µM is -19.1%.
For the compound `CCOCc1ccc(CNc2cncc(-n3cccn3)n2)cc1`, the cytotoxicity at 10 µM worked out at 20.8%.
The same measure for `CCOC(=O)c1ccc(S(=O)(=O)NCc2cccnc2N(C)C)cc1`: 32.1%.
Turning to `COc1cc(C(=O)Nc2nc(C)no2)ccc1OC(F)F`, the cytotoxicity at 10 µM was -4.29%.
For `O=C(NCCCNc1ccc(C(F)(F)F)cn1)c1ccc(F)cc1Br`, the cytotoxicity at 10 µM amounted to 13.1%.
Take `COc1ccc(C)cc1CN1CCCC1c1noc(C2CC2)n1` (stereo unspecified): the cytotoxicity at 10 µM stood at 16.3%.
`c1cnn(CC2CCCN2c2ncnc3sccc23)c1` (stereo unspecified): the cytotoxicity at 10 µM was determined as 38.1%.
For the compound `Cn1ncc(NCc2cccc(COC(C)(C)C)c2)c(Cl)c1=O`, the cytotoxicity at 10 µM was 42.2%.
`Cc1nc(C)n(CC2CCCN(c3ncnc4c3CCC4)C2)n1` (stereo unspecified): the cytotoxicity at 10 µM turned out to be 30.5%.
For the compound `Cn1ccnc1CN(Cc1ccccn1)Cc1ccccc1Cl`, the cytotoxicity at 10 µM came out at 11.5%.
With `CC(C)CN1C(=O)C2(CCN(Cc3nccs3)C2)c2ccccc21` (stereo unspecified), the cytotoxicity at 10 µM came out at 0.371%.
On to `Fc1cccc(N2CCCC3(CN(Cc4ccncc4)CCO3)C2)c1` (stereo unspecified), for which the cytotoxicity at 10 µM turned out to be 8.98%.
With `Fc1cccc(N2CCCC3(C2)CN(c2ncccn2)CCO3)c1` (stereo unspecified), the cytotoxicity at 10 µM was found to be 17.4%.
`CCc1cnc(N2CCc3cc(C(=O)NC)c(N(C)C)nc3CC2)nc1`: the cytotoxicity at 10 µM is -125%.
Turning to `CN(C)C(=O)CN1C(=O)C[C@@H]2[C@@H]1CCN2Cc1cccc(C#N)c1`, the cytotoxicity at 10 µM is -61.3%.
`CN(C)c1nccc(N2CCO[C@H]3CN(Cc4nccn4C)C[C@H]32)n1`: the cytotoxicity at 10 µM was -123%.
`Cc1ccc(CN2CCCC3(CCN(Cc4ccoc4)CC3)C2)cc1`: the cytotoxicity at 10 µM is -91%.
For `Fc1cnc(N2CCN3C[C@H](Oc4cccnc4)C[C@H]3C2)nc1`, the cytotoxicity at 10 µM was 13.1%.
As to `CC(=O)c1cc(CN2C[C@@H]3CC[C@H]2CN(S(=O)(=O)N(C)C)C3)cs1`, the cytotoxicity at 10 µM is -8.19%.

(Values after ChEMBL document CHEMBL4513216, “Probing the Open Global Health Chemical Diversity Library for Multistage-Active Starting Points for Next-Generation Antimalarials” (ACS Infect Dis, 2020).)
